This is a sample that favours compounds with a hit; in the whole collection about 6.4% have one here.
MPTP inh = permeability transition pore inhibition | isolated mouse mitochondria, Ca2+ swelling absorbance, 30 min | inhibition, % at 10 µM | 1.4% of 360,000 active | AID 602449;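 active means inhibition of 50% or more, scaled per plate between neutral and stimulator controls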
WT yeast gro inh = growth inhibition of WT yeast, mitochondrial fusion screen; mitochondrial fusion phenotypic screen, WT strain; inhibition, % at 10 µM; 2.1% of 190,000 active; in the data active means inhibition above about 58%; tested in S. cerevisiae
CHOP inh = CHOP inhibition in unfolded protein response; CHO-K1 CHOP-promoter luciferase, tunicamycin-induced, 15-18 h; inhibition, % at 10 µM; 3.8% of 220,000 active; AID 2732;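 active means compounds that reduced the stress-induced luciferase reporter signal by more than about 70% of percent inhibition, limit read from the data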
EBV gp42 inh = inhibitors of Epstein-Barr virus glycoprotein 42; AID 1085; Fluorescence polarization binding assay, mP read-out; 0.42% of 220,000 active; Q1HVG2; inhibition, % (tested at 21.74 µM); in the data active means inhibition above about 50%
Target sequence (Q1HVG2 whole entry, looked up): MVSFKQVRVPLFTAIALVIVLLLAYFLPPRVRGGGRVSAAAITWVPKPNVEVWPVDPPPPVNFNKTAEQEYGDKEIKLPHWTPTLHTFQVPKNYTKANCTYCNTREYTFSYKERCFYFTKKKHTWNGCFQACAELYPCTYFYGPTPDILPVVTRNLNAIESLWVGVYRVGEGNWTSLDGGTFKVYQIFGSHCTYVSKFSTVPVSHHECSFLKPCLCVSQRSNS
Tb MetRS inh = blocks T. brucei methionyl-tRNA synthetase activity; inhibition, % at 11.9 µM; purified T. brucei MetRS, ATP depletion, Kinase-Glo luminescence; 0.4% of 360,000 active;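 active means inhibition above a per-plate cutoff of the control wells' mean inhibition plus 3 SD, cut at about 5.5% in these data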
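Material: T. brucei methionyl-tRNA synthetase, purified; reagent: substrates ATP, L-methionine and bulk Escherichia coli tRNA; dosing: 11.9 µM single point; timing: 15 min plus 2 h at 25 °C; detection: luminescence of leftover ATP; evaluation: % inhibition; control set: DMSO-only wells as low control; replicates: singlicate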
GRIN3A LBD mod = modulates the human NR3A ligand-binding domain; AID 1259313; Tm shift relative to glycine control, % at 25 µM; NR3A LBD differential scanning fluorimetry, Tm shift; 0% = protein alone, 100% = glycine-bound protein; 2.5% of 340,000 active;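 active means melting temperature shift of at least 10% of the positive control shift, at one fixed dose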
A number is an active result; i = inactive; nt = no result shown.

SMILES	MPTP inh	WT yeast gro inh	CHOP inh	EBV gp42 inh	Tb MetRS inh	GRIN3A LBD mod
COc1cc(OC)c2c(-c3ccccc3)cc(C3CCCCC3)nc2c1	i	nt	nt	nt	i	i
O=C(Cn1cc(C(F)(F)F)cc(Cl)c1=O)NCCc1ccc(Cl)cc1Cl	i	nt	74.0	i	i	i
Cc1cc(C)cc(NC(=O)c2cccc(NC(=O)c3ccco3)c2)c1	i	nt	nt	nt	i	i
O=C(Nc1cc(Br)c(O)c(Br)c1)c1cccc(NC(=O)c2ccco2)c1	i	nt	nt	nt	i	22.9
COc1ccc(Oc2cn[nH]c2-c2ccc(O)cc2O)cc1	i	i	i	i	i	15
CCOC(=O)c1[nH]c2cc3c(cc2c1NC(=O)CN1CCCC1)OCO3	i	nt	i	i	i	i
Cc1cccc(N(C)S(=O)(=O)c2cccc3nsnc23)c1	i	i	94	i	i	i
CC(C)CC(N)c1csc(Nc2ccc(C(=O)c3ccccc3)cc2)n1 (stereo not drawn)	i	nt	nt	nt	i	nt
O=C(CSc1nc(-c2ccc(F)cc2)cc(C(F)(F)F)n1)Nc1ccc2c(c1)OCO2	i	i	73	i	i	i
O=c1n(Cc2ccccc2F)c2ccccc2n1Cc1ccccc1F	i	i	73.8	i	i	i
Cc1ccccc1N(CC(=O)N/N=C/c1cc(C)n(-c2ccccc2C)c1C)S(C)(=O)=O	i	i	i	i	i	i
O=C(Nc1ccc(S(=O)(=O)N2CCOCC2)cc1)c1ccc(Cl)cc1	i	i	i	i	i	22
COCCCNC(=O)NC(=O)c1ccccc1	i	i	i	i	i	i
CN1CCN(S(=O)(=O)c2ccc(N3CCN(c4ccccc4Cl)CC3)nc2)CC1	i	nt	nt	nt	i	i
CN(C)CCOCCOc1ccc(Cl)cc1C(C)(C)C	i	i	i	i	i	i
O=C(CN1CCN(c2ccc(F)cc2)CC1)N1CCC(Cc2ccccc2)CC1	i	i	i	i	i	i
O=C(/C=C/c1ccc(N2CCC(c3ccccc3)=N2)cc1)c1ccccc1	nt	i	i	53	nt	30
CC(C)Cc1cc(C(=O)Nc2ccc3c(c2)OCO3)no1	i	i	i	i	i	i
Cc1ccccc1NC(=O)Nc1nnc(Cc2ccc([N+](=O)[O-])cc2)s1	i	i	91	i	i	i
CC(=O)c1ccc(NC(=O)NC2CC(=O)N(c3ccc4c(c3)OCCO4)C2)cc1 (stereo not drawn)	i	nt	nt	nt	i	14
Nc1nonc1-n1nnc(C(=O)N/N=C/C=C/c2ccccc2)c1CSC1=NCCS1	i	nt	i	i	i	16
CC(C)n1c(NCCc2ccccc2)nc2c1c(=O)n(C)c(=O)n2C	i	i	74.6	i	i	i
CC(SCc1ccccc1)C(=O)Nc1ccc(F)cc1 (stereo not drawn)	i	i	i	i	i	i
Cc1ccc(C)c(NS(=O)(=O)c2ccc3c(c2)Cc2cc(S(=O)(=O)Nc4cc(C)ccc4C)ccc2-3)c1	i	i	83.0	i	i	18.0
O=C(COC(=O)[C@H](Cc1c[nH]c2ccccc12)NC(=O)c1ccc(Cl)cc1)Nc1ccc2c(c1)OCO2	i	i	82	i	i	20
SMILES	MPTP inh	WT yeast gro inh	CHOP inh	EBV gp42 inh	Tb MetRS inh	GRIN3A LBD mod
COc1ccc(OCC(=O)NCCNC(=O)c2ccncc2)cc1	i	nt	nt	nt	i	i
C[C@H](CO)N1C[C@H](C)[C@@H](CN(C)S(=O)(=O)c2ccc(F)cc2)Oc2ccc(NC(=O)Nc3ccccc3)cc2C1=O	i	nt	nt	nt	i	i
O=C(Nc1cccc([N+](=O)[O-])c1)c1ccc2nc(N3C(=O)CCC3=O)sc2c1	i	i	i	i	i	i
O=C(CSc1nnc(SCc2ccccc2Cl)s1)N/N=C/c1c[nH]c2ccccc12	i	i	i	i	i	26
O=C(OCC(=O)N1CCN(c2ccccc2)CC1)c1ccccn1	i	i	i	i	i	i
O=C(CSc1nnc(-c2ccc(O)cc2)o1)Nc1cccc(O)c1	i	nt	nt	nt	i	17.7
CCNC(=S)N(Cc1ccccc1)Cc1nc2ccccc2c(=O)[nH]1	i	i	i	i	i	10.0
COc1ccc(-c2nc3ccccc3s2)cc1O	i	59	i	i	i	i
C=C(C)COc1ccc(-c2nc(N)nc(C)c2-c2ccc(OC)cc2)c(O)c1	i	i	92	i	i	i
CC(C)(C)C(=O)Nc1cc(S(=O)(=O)Nc2ccc(Cl)cc2)ccc1Cl	i	i	74.9	i	i	i
CCOc1ccc(NC(=O)CC2C(=O)N(c3ccc(OC)c(Cl)c3)C(=S)N2C2CC2)cc1 (stereo not drawn)	i	nt	nt	nt	i	25
O=C(CSc1nnnn1-c1ccc(F)cc1)Nc1nc2ccccc2s1	i	i	70.2	i	i	i
Cn1nnnc1SC1CC(=O)N(c2ccccc2)C1=O (stereo not drawn)	i	i	i	i	i	i
Cc1ccc2oc(=O)c3cnn(CC(=O)Nc4cc(-c5cccc(F)c5)no4)c3c2c1	i	i	96	i	i	i
O=C(O)c1ccc(Cl)c(S(=O)(=O)Nc2ccccc2C(=O)Nc2ccc(Cl)cc2)c1	i	nt	nt	nt	i	29
Cc1ccc2nc(-c3ccccc3)cc(C(=O)Nc3cccnc3)c2c1	i	nt	nt	nt	i	i
O=C1OC(c2ccc(O)cc2)(c2ccc(O)cc2)c2ccccc21	i	i	i	i	i	i
CC1(C)C=Cc2c(ccc3c2OC[C@H](c2ccc(O)cc2O)C3)O1	i	nt	nt	nt	i	18.8
Cc1ccccc1C(=O)Nc1ccc(C(=O)N/N=C/c2ccncc2)cc1	i	i	i	i	i	i
Cc1[nH]c2ccccc2c1C(=O)COC(=O)c1c(-c2ccccc2Cl)noc1C	i	86.5	i	i	i	23.9
Clc1ccc(-c2cn3cc(Br)ccc3n2)cc1Cl	i	i	i	i	i	i
N#C/C(=C\C=C\c1ccccc1)c1nc(-c2ccc3c(c2)OCO3)cs1	i	i	i	155.9	i	i
O=C(NNC(=O)c1cc2ccccc2cc1O)Nc1ccc(Br)cc1	i	nt	nt	nt	i	19
COc1cc(C(c2nnnn2C2CCCC2)N2CCN(C)CC2)cc(OC)c1OC (stereo not drawn)	i	i	i	i	i	i
COCCCNC(=O)CSc1nc2c(sc3ccccc32)c(=O)n1CCCC(=O)NCC1CCCO1 (stereo not drawn)	i	i	i	i	i	i
SMILES	MPTP inh	WT yeast gro inh	CHOP inh	EBV gp42 inh	Tb MetRS inh	GRIN3A LBD mod
Nc1nonc1-n1nnc(C(=O)N/N=C/c2c(Cl)cccc2Cl)c1CSC1=NCCS1	i	nt	i	i	i	i
O=C1CC(N2CCCCCC2)C(=O)N1c1ccc(F)cc1 (stereo not drawn)	i	i	i	i	i	i
O=[N+]([O-])c1ccc(-c2nc(NCc3ccccc3)c3ccccc3n2)cc1	i	i	90	i	i	50
Cc1ccc(-c2nc(N/N=C/c3cccc([N+](=O)[O-])c3)c3ccccc3n2)cc1	i	i	81	i	i	163
c1ccc(-c2nc(N3CCCCC3)nc3ccccc23)cc1	i	68.4	i	i	i	i
Cc1ccc(CNC(=O)CNS(=O)(=O)c2ccc3nc(C)sc3c2)cc1	i	i	i	i	i	i

Source: PubChem BioAssay (several laboratories)
